For data set [1], the target named is T1, Alternative oxidase, mitochondrial (Trypanosoma brucei brucei, UniProt Q26710). The data set is described as follows: Binding affinity to recombinant Trypanosoma brucei brucei 427 alternative oxidase expressed in Escherichia coli BL21 cells using ubiquinol-1 as substrate by spectrophotometric method.
The test system of data set [2] is Trypanosoma brucei brucei. The data set is described as follows: Antiparasitic activity against bloodstream trypomastigote stage of wild type Trypanosoma brucei brucei Lister 427 after 48 hrs by resazurin dye based fluorescence assay. The settings on record: Lister 427, 48 h. It counts as functional, organism-based. Put shortly: (§1)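 Bloodstream trypomastigotes of T. b. brucei s427 (wild type) were tested, both with and without glycerol. EC50 values are the mean of 3 experiments ± SEM.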
On the technique in general: The colour change of resazurin is a common sign of viable cells or microbes.

Data set [3] relates to Trypanosoma brucei brucei. Description: Antiparasitic activity against bloodstream trypomastigote stage of wild type Trypanosoma brucei brucei Lister 427 after 48 hrs in presence of glycerol by resazurin dye based fluorescence assay. Particulars: Lister 427, 48 h. The class given is functional. Put shortly:
as §1

The target in data set [4] is T1, Alternative oxidase, mitochondrial. The data set is described as follows: Inhibition of recombinant Trypanosoma brucei brucei alternative oxidase using ubiquinol-1 as substrate incubated for 2 mins followed by substrate addition by spectrophotometric method. Put shortly: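 The assay measured inhibition of the ubiquinol oxidase activity of purified recombinant ∆MTS-TAO from T. b. brucei.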

The nature of data set [5]: Cytotoxicity against HEK293T cells after 30 hrs by resazurin dye based fluorescence assay. The class given is cell-based, HEK-293T. Particulars: human. Put shortly: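 Cytotoxicity was measured on human embryonic kidney (HEK) cells and reported as CC50. Values are the mean of 3 experiments ± SEM.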
Data set [6] is described as follows: Selectivity index, ratio of CC50 for HEK293T cells to EC50 for bloodstream trypomastigote stage of wild type Trypanosoma brucei brucei Lister 427. The class given is toxicity. Particulars: human; read-out: Ratio CC50/EC50. Put shortly: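 The selectivity index was calculated as CC50 in HEK cells divided by EC50 against wild-type T. b. brucei s427 bloodstream trypomastigotes.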

The test system of data set [7] is Trypanosoma brucei brucei. The data set is described as follows: Resistant factor, ratio of EC50 for pentamidine-resistant bloodstream trypomastigote stage of Trypanosoma brucei brucei harboring AQP1 to 3 deletions to EC50 for bloodstream trypomastigote stage of wild-type Trypanosoma brucei brucei Lister 427 in presence of glycerol. The class given is functional.

Data set [8] relates to Trypanosoma brucei brucei. Description: Resistance factor, ratio of EC50 for diminazene, pentamidine and melaminophenyl arsenical-resistant bloodstream trypomastigote stage of Trypanosoma brucei brucei B48 harboring TbAT1 deletions to EC50 for bloodstream trypomastigote stage of wild-type Trypanosoma brucei brucei Lister 427. The class given is functional.
Data set [9] relates to Trypanosoma brucei brucei. Description: Resistant factor, ratio of EC50 for bloodstream trypomastigote stage of wild-type Trypanosoma brucei brucei Lister 427 assessed as inhibition of respiration in presence of glycerol to EC50 for bloodstream trypomastigote stage of wild-type Trypanosoma brucei brucei Lister 427 assessed as inhibition of respiration in absence of glycerol. The class given is functional.

Data set [10] in a line: Selectivity index, ratio of CC50 for HEK293T cells to EC50 for pentamidine-resistant bloodstream trypomastigote stage of Trypanosoma brucei brucei harboring AQP1 to 3 deletions. It counts as toxicity. Particulars: human; read-out: Ratio CC50/EC50.
The subject of data set [11] is Trypanosoma brucei brucei. Description: Antiparasitic activity against bloodstream trypomastigote stage of wild type Trypanosoma brucei brucei Lister 427 at 100 uM after 48 hrs by resazurin dye based fluorescence assay. It counts as functional, organism-based.
The nature of data set [12]: Dissociation constant, pKa of the compound. The class given is physicochemical.

Each structure is given as a SMILES string. In brackets after ≈: the same amount, converted by molar mass. Activity calls are given as the source filed them.

For orientation: Ki means the dissociation constant of the complex between target and ligand, obtained from inhibition or displacement. The term MIC denotes the smallest concentration in the dilution series that meets the test's criterion for growth inhibition. The term IC50 denotes the concentration at which inhibition is half-maximal. For orientation: EC50 means the midpoint of the concentration-response curve. Low values mean a more potent agent, high ones a less potent agent. One may read the CC50 as the concentration giving 50% cytotoxicity. Lower therefore signals greater toxicity to the cells. For orientation: pKa means the pH at which an ionisable group is half protonated. High values mean a weaker acid or stronger base, low ones a stronger acid or weaker base.

T1 sequence (Q26710 whole entry): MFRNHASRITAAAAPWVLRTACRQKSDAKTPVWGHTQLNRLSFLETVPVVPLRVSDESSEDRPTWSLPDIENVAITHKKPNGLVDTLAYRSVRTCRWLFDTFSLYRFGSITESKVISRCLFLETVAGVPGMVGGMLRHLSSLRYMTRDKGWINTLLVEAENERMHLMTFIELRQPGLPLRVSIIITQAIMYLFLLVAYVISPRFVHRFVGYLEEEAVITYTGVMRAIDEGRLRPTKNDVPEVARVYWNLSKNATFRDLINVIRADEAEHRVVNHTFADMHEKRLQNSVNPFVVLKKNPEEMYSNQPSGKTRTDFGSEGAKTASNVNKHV

Take `CC(C)=CCOc1ccc(C(=O)O)c(O)c1`: in data set [1], the Ki is 5000 nM.
Regarding `C/C(=C\Cc1c(O)c(Cl)c(C)c(C=O)c1O)CC/C=C(\C)[C@@H]1CC(=O)C(C)(C)O1` [ASCOFURANONE], the results for the MIC in data set [2] and in data set [3] were 250 µM (≈ 105 µg/mL) and 0.03 µM, respectively.
Regarding `COC(=O)c1ccc(OCCCCCCCCCCCCC[P+](c2ccccc2)(c2ccccc2)c2ccccc2)cc1C.[Br-]`, the IC50 in data set [4] is > 5000 nM. This compound also returned an EC50 in [2] of 18 nM. Also, in data set [5], the CC50 at 30 h is 350 nM. Moreover, in data set [6], the selectivity ratio was 19. The figures for the “Ratio EC50” value in data set [7] and in data set [8] were >2 and <1, respectively.
As to `Cc1cc(OCCCCCCCCCCCCC[P+](c2ccccc2)(c2ccccc2)c2ccccc2)cc(O)c1C(=O)O.[Br-]`, the IC50 in data set [4] amounted to 4.2 nM. This compound also showed an EC50 in [2] of 13 nM. In data set [5], this compound gave a cytotoxic concentration (CC50) at 30 h of 830 nM. Further, the selectivity ratio is 64 in data set [6] and 230 in [10]. Moreover, the “Ratio EC50” value in data set [9] and in data set [8] was <1 each time.
With `C/C(=C\CO)CC/C=C(\C)COc1ccc(C(=O)O)c(C)c1`, the IC50 in [4] is 920 nM. The outcome in data set [11] was inactive. The pKa in [12] is < 5. The “Ratio EC50” value in data set [8] is on record as <1.
Consider `C/C(=C\CO)CC/C=C(\C)COc1ccc(C(=O)O)c(F)c1`, for which the IC50 in [4] came to 1100 nM. Moreover, the result in data set [11] was inactive. Further, in data set [12], the pKa is < 5. In addition, the “Ratio EC50” value in data set [8] is <1.
With `C/C(=C\CO)CC/C=C(\C)COc1ccc(C(=O)O)c(O)c1`, the concentration for half-maximal inhibition (IC50) in data set [4] was 2100 nM. In [11], the result was inactive. Moreover, the pKa in data set [12] is < 5. Also, the “Ratio EC50” value in data set [8] is on record as <1.
Taken in the same sequence, the figures for `C/C(=C\CO)CC/C=C(\C)COc1ccc(C(=O)O)cc1` were 2400 nM, “inactive”, < 5 and <1.
As to `COC(=O)c1ccc(OCCCCCCCCCCCCC[P+](c2ccccc2)(c2ccccc2)c2ccccc2)cc1F.[Br-]`, the IC50 in data set [4] came to 740 nM. The same compound had an EC50 in [2] of 50 nM. In data set [5], the CC50 at 30 h came out at 220 nM. Also, the selectivity ratio in data set [6] worked out at 4.5. For the same compound, the “Ratio EC50” value in [7] is listed as >2; in data set [8], <1.
As to `C/C(=C\CO)CC/C=C(\C)CC/C=C(\C)COc1cc(C)c(C(=O)O)c(O)c1`, in data set [4], the IC50 is 3.1 nM. The outcome in [11] was inactive. For the same compound, in data set [12], the pKa is < 5. Also, the “Ratio EC50” value in data set [8] is <1.

The record behind these values is ChEMBL document CHEMBL4196235, “SAR of 4-Alkoxybenzoic Acid Inhibitors of the Trypanosome Alternative Oxidase” (ACS Med Chem Lett, 2018).
